Experimental data reported in ChEMBL document CHEMBL3612031, “Incorporation of a Michael acceptor enhances the antitumor activity of triterpenoic acids” (Eur J Med Chem, 2015).
pEC50: −log10 of the molar value. Activity calls are given as the source filed them. The rule behind the calls is not given here.

Experiments:
Type in all cases: functional, cell-based
MCF7 [1] = experiment: Cytotoxicity against human MCF7 cells assessed as cell survival after 96 hrs by SRB assay; settings: for pEC50: MCF7, 96 h
Method in brief: (§1)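 Monolayers kept in RPMI 1640 with 10 % heat-inactivated FBS and penicillin/streptomycin, 37 °C, 5 % CO2. Exponentially growing cells seeded day 0 at densities avoiding confluence. After 24 h, serial dilutions 0-100 µM for 96 h, DMSO or DMF ≤0.5 % final. Fixed with 10 % TCA at 4 °C, stained 0.4 % SRB ~20 min, washed with 1 % acetic acid, dye dissolved in 10 mM Tris base, A570 read. Survival taken relative to untreated controls. EC50 fitted by two-parameter Hill equation, mean of three independent experiments each run in triplicate.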

[2] = (§2) Cytotoxicity against human 518A2 cells assessed as cell survival after 96 hrs by SRB assay; settings: 518A2, 96 h; method in brief: as §1
HT-29 = experiment: Cytotoxicity against human HT-29 cells assessed as cell survival after 96 hrs by SRB assay; settings: for pEC50: HT-29, 96 h; method in brief: as §1
A549 = experiment: Cytotoxicity against human A549 cells assessed as cell survival after 96 hrs by SRB assay; settings: for pEC50: A549, 96 h; method in brief: as §1
8505C = experiment: Cytotoxicity against human 8505C cells assessed as cell survival after 96 hrs by SRB assay; method in brief: as §1
518A2 = experiment: as §2; method in brief: as §1
MCF7 [3] = experiment: Cytotoxicity against human MCF7 cells assessed as inhibition of cell proliferation after 3 days by radioactive thymidine incorporation assay; settings: MCF7, 72 h

Q: With COC(=O)[C@]12CC[C@@H](C)[C@H](C)[C@H]1C1=CC[C@@H]3[C@@]4(C)CC[C@H](O)C(C)(C)[C@@H]4CC[C@@]3(C)[C@]1(C)CC2 [METHYL URSOLATE] as the compound, how does the pEC50 (MCF7 [1]) read?
A: < 4.52

Q: What about the pEC50 [2] of the same compound?
A: < 4.52

Q: What about the pEC50 (HT-29) of the same compound?
A: < 4.52

Q: With CC1(C)CC[C@]2(C(=O)O)CC[C@]3(C)C(=CC[C@@H]4[C@@]5(C)CC[C@H](O)C(C)(C)[C@@H]5CC[C@]43C)[C@@H]2C1 [OLEANOLIC_ACID] as the compound, how does the pEC50 (A549) read?
A: < 4.52

Q: What about the pEC50 (MCF7 [1]) of the same compound?
A: < 4.52

Q: And the pEC50 [2]?
A: < 4.52

Q: And the pEC50 (HT-29)?
A: < 4.52

Q: What about the pEC50 (8505C) of the same compound?
A: < 4.52

Q: What does the source list for COC(=O)[C@]12CCC(C)(C)C[C@H]1C1=CC(=O)[C@@H]3[C@@]4(C)CC(Br)(Br)C(=O)C(C)(C)[C@@H]4CC[C@@]3(C)[C@]1(C)CC2?
A: Activity (A549): Active; Activity (MCF7 [1]): Active; Activity (518A2): Active; Activity (HT-29): Active; Activity (8505C): Active

Q: With COC(=O)[C@]12CCC(C)(C)C[C@H]1C1=CC(=O)[C@@H]3[C@@]4(C)CCC(=O)C(C)(C)[C@@H]4CC[C@@]3(C)[C@]1(C)CC2 as the compound, how does the pEC50 (MCF7 [1]) read?
A: < 4.52

Q: What does the source list for CC(=O)[C@@H]1CC[C@]2(C(=O)O)CC[C@]3(C)[C@H](CC[C@@H]4[C@@]5(C)CC[C@H](O)C(C)(C)[C@@H]5CC[C@]43C)[C@@H]12 [PLATANIC ACID]?
A: pEC50 (A549): 5.81; pEC50 (MCF7 [1]): 5.81; pEC50 [2]: 5.82; pEC50 (HT-29): 5.77; pEC50 (8505C): 5.80

Q: With C[C@H]1[C@H](C)CC[C@]2(C(=O)O)CC[C@]3(C)C(=CC[C@@H]4[C@@]5(C)CC[C@H](O)C(C)(C)[C@@H]5CC[C@]43C)[C@H]12 [URSOLIC ACID] as the compound, how does the pEC50 (A549) read?
A: 4.81

Q: And the pEC50 (MCF7 [1])?
A: 4.90

Q: What about the pEC50 [2] of the same compound?
A: 4.83

Q: What about the pEC50 (HT-29) of the same compound?
A: 4.97

Q: What about the pEC50 (8505C) of the same compound?
A: 4.87

Q: With COC(=O)[C@]12CCC(C)(C)C[C@H]1C1=CC(=O)[C@@H]3[C@@]4(C)CC[C@H](O)C(C)(C)[C@@H]4CC[C@@]3(C)[C@]1(C)CC2 as the compound, how does the pEC50 (MCF7 [1]) read?
A: 4.54

Q: What about the pEC50 [2] of the same compound?
A: < 4.52

Q: And the pEC50 (HT-29)?
A: 4.56

Q: With COC(=O)[C@@]1(C)CC[C@]2(C)CC[C@]3(C)C(=CC(=O)[C@@H]4[C@@]5(C)CCC(=O)C(C)(C)[C@@H]5CC[C@]43C)[C@@H]2C1 as the compound, how does the pEC50 (A549) read?
A: 4.58

Q: What about the pEC50 (MCF7 [1]) of the same compound?
A: 4.78

Q: What about the pEC50 [2] of the same compound?
A: < 4.52

Q: And the pEC50 (HT-29)?
A: 4.57

Q: What about the pEC50 (8505C) of the same compound?
A: 4.69

Q: With COC(=O)[C@@]1(C)CC[C@]2(C)CC[C@]3(C)C(=CC(=O)[C@@H]4[C@@]5(C)CC[C@H](O)C(C)(C)[C@@H]5CC[C@]43C)[C@@H]2C1 as the compound, how does the pEC50 (A549) read?
A: < 4.52

Q: What about the pEC50 (MCF7 [1]) of the same compound?
A: < 4.52

Q: And the pEC50 [2]?
A: < 4.52

Q: And the pEC50 (HT-29)?
A: < 4.52

Q: What about the pEC50 (8505C) of the same compound?
A: < 4.52

Q: With CC1(C)CC[C@]2(C(=O)O)CC[C@]3(C)[C@H](C(=O)C=C4[C@@]5(C)C=C(C#N)C(=O)C(C)(C)[C@@H]5CC[C@]43C)[C@@H]2C1 [BARDOXOLONE] as the compound, how does the pEC50 (MCF7 [3]) read?
A: 6.80

Q: With C=C1C[C@]2(C)[C@H]3CC=C4[C@@H]5[C@@H](C)[C@H](C)CC[C@]5(C(=O)OC)CC[C@@]4(C)[C@]3(C)CC[C@H]2C(C)(C)C1=O as the compound, how does the pEC50 (A549) read?
A: 5.53

Q: And the pEC50 (MCF7 [1])?
A: 5.35

Q: And the pEC50 [2]?
A: 5.67

Q: And the pEC50 (HT-29)?
A: 5.87

Q: And the pEC50 (8505C)?
A: 5.21

Q: Which Activity (A549) does the source give for COC(=O)[C@]12CC[C@@H](C)[C@H](C)[C@H]1C1=CC[C@@H]3[C@@]4(C)C[C@H](C)C(=O)C(C)(C)[C@@H]4CC[C@@]3(C)[C@]1(C)CC2 here?
A: inactive

Q: And the Activity (MCF7 [1])?
A: inactive

Q: And the Activity (518A2)?
A: inactive

Q: What about the Activity (HT-29) of the same compound?
A: inactive

Q: And the Activity (8505C)?
A: inactive

Q: Which results are given for COC(=O)[C@]12CC[C@@H](C)[C@H](C)[C@H]1C1=CC(=O)[C@@H]3[C@@]4(C)CC[C@H](O)C(C)(C)[C@@H]4CC[C@@]3(C)[C@]1(C)CC2?
A: pEC50 (MCF7 [1]): < 4.52; pEC50 [2]: < 4.52; pEC50 (HT-29): < 4.52

Q: Which Activity (A549) does the source give for C=C1C[C@]2(C)[C@H]3C(=O)C=C4[C@@H]5C[C@@](C)(C(=O)OC)CC[C@]5(C)CC[C@@]4(C)[C@]3(C)CC[C@H]2C(C)(C)[C@H]1O here?
A: inactive

Q: And the Activity (MCF7 [1])?
A: inactive

Q: What about the Activity (518A2) of the same compound?
A: inactive

Q: And the Activity (HT-29)?
A: inactive

Q: What about the Activity (8505C) of the same compound?
A: inactive

Q: With CC1(C)[C@@H](O)CC[C@]2(C)[C@H]3C(=O)C=C4[C@@H]5C[C@@](C)(C(=O)O)CC[C@]5(C)CC[C@@]4(C)[C@]3(C)CC[C@@H]12 [ENOXOLONE] as the compound, how does the pEC50 (A549) read?
A: 4.08

Q: And the pEC50 (MCF7 [1])?
A: 4.07

Q: And the pEC50 [2]?
A: 4.08

Q: And the pEC50 (HT-29)?
A: 4.10

Q: And the pEC50 (8505C)?
A: 4.06

Q: With COC(=O)[C@]12CC[C@@H](C)[C@H](C)[C@H]1C1=CC(=O)[C@@H]3[C@@]4(C)CCC(=O)C(C)(C)[C@@H]4CC[C@@]3(C)[C@]1(C)CC2 as the compound, how does the pEC50 (A549) read?
A: 5.42

Q: And the pEC50 (MCF7 [1])?
A: 5.37

Q: And the pEC50 [2]?
A: 5.43

Q: And the pEC50 (HT-29)?
A: 5.43

Q: And the pEC50 (8505C)?
A: 5.36

Q: With C=C1C[C@]2(C)[C@H]3CC=C4[C@@H]5CC(C)(C)CC[C@]5(C(=O)OC)CC[C@@]4(C)[C@]3(C)CC[C@H]2C(C)(C)C1=O as the compound, how does the pEC50 (A549) read?
A: < 4.52

Q: And the pEC50 (MCF7 [1])?
A: < 4.52

Q: And the pEC50 [2]?
A: < 4.52

Q: What about the pEC50 (HT-29) of the same compound?
A: < 4.52

Q: And the pEC50 (8505C)?
A: < 4.52

Q: With C=C1C[C@]2(C)[C@H]3C(=O)C=C4[C@@H]5C[C@@](C)(C(=O)OC)CC[C@]5(C)CC[C@@]4(C)[C@]3(C)CC[C@H]2C(C)(C)C1=O as the compound, how does the pEC50 (A549) read?
A: < 4.52

Q: And the pEC50 (MCF7 [1])?
A: 6.13

Q: What about the pEC50 [2] of the same compound?
A: < 4.52

Q: What about the pEC50 (HT-29) of the same compound?
A: < 4.52

Q: And the pEC50 (8505C)?
A: < 4.52

Q: Which results are given for COC(=O)[C@]12CCC(C)(C)C[C@H]1C1=CC[C@@H]3[C@@]4(C)CC[C@H](O)C(C)(C)[C@@H]4CC[C@@]3(C)[C@]1(C)CC2 [METHYL OLEANOLATE]?
A: pEC50 (MCF7 [1]): < 4.52; pEC50 [2]: < 4.52; pEC50 (HT-29): < 4.52

Q: For COC(=O)[C@]12CC[C@@H](C)[C@H](C)[C@H]1C1=CC[C@@H]3[C@@]4(C)CC(Br)(Br)C(=O)C(C)(C)[C@@H]4CC[C@@]3(C)[C@]1(C)CC2, which Activity (A549) is on record?
A: Active

Q: What about the Activity (MCF7 [1]) of the same compound?
A: Active

Q: What about the Activity (518A2) of the same compound?
A: Active

Q: What about the Activity (HT-29) of the same compound?
A: Active

Q: And the Activity (8505C)?
A: Active

Q: With C=C1C[C@]2(C)[C@H]3C(=O)C=C4[C@@H]5[C@@H](C)[C@H](C)CC[C@]5(C(=O)OC)CC[C@@]4(C)[C@]3(C)CC[C@H]2C(C)(C)C1=O as the compound, how does the pEC50 (A549) read?
A: 5.80

Q: And the pEC50 (MCF7 [1])?
A: 5.33

Q: What about the pEC50 [2] of the same compound?
A: 5.82

Q: And the pEC50 (HT-29)?
A: 5.50

Q: And the pEC50 (8505C)?
A: 5.79

Q: For COC(=O)[C@]12CC[C@@H](C)[C@H](C)[C@H]1C1=CC(=O)[C@@H]3[C@@]4(C)CC(Br)(Br)C(=O)C(C)(C)[C@@H]4CC[C@@]3(C)[C@]1(C)CC2, which Activity (A549) is on record?
A: Active

Q: What about the Activity (MCF7 [1]) of the same compound?
A: Active

Q: What about the Activity (518A2) of the same compound?
A: Active

Q: What about the Activity (HT-29) of the same compound?
A: Active

Q: What about the Activity (8505C) of the same compound?
A: Active

Q: Which results are given for C=C1C[C@]2(C)[C@H]3C(=O)C=C4[C@@H]5CC(C)(C)CC[C@]5(C(=O)OC)CC[C@@]4(C)[C@]3(C)CC[C@H]2C(C)(C)C1=O?
A: pEC50 (A549): 4.75; pEC50 [2]: 4.78; pEC50 (8505C): 4.81
